Compound activity: PubChem BioAssay, Johns Hopkins Ion Channel Center
Sampled rows, rich in hits. Any-hit rate of the full collection: about 3.5%.
RGS4 pot – RGS4 potentiation or activation. B-score at 10 µM. HEK293 M3R/inducible RGS4, carbachol calcium flux Fluo4; hits give low values. 310,000 tested, 0.92% active;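 active = B-score of the integrated calcium signal more than 4 SD below the library mean, with starting fluorescence not abnormally high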;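 also: negative B-score means reduced calcium response which marks RGS4 activation or potentiation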
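Detection: kinetic calcium fluorescence imaging with Fluo4-AM dye, 2 µM / Material: HEK293 cells with stable M3R and inducible RGS4 / Schedule: recording 10 s baseline at 1 Hz, 100 s post-agonist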
RGS4 block – inhibitors of human RGS4; HEK293 M3R/RGS4 inducible, Fluo-4 calcium flux; hits give high values; triggered by carbachol at its EC20; B-score at 10 µM; 310,000 tested, 0.45% active;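 active = B-score, a plate-corrected calcium signal, over three deviations above library mean, with baseline fluorescence within five deviations of library mean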;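 also: RGS4 expression induced by doxycycline in cells with stable M3 receptor; B-score is computed from the integrated fluorescence ratio over baseline after carbachol; higher B-score means a larger calcium signal and so more RGS4 inhibition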
Target sequence (P49798 whole entry, looked up): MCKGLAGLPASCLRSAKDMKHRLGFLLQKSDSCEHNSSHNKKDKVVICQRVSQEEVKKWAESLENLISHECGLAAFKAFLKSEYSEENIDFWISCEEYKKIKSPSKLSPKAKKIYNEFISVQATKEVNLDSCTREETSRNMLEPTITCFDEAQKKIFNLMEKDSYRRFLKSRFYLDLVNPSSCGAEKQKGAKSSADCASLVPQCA
MrgX1 PAM – human MrgX1 positive allosteric modulation, primary screen | MrgX1-HEK293, Fluo-4 calcium flux, FDSS; hits give high values | B-score at 10 µM | 310,000 tested, 0.63% active | AID 588675;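 active = plate-corrected calcium response at least 3 library SD above typical, normal starting fluorescence, not activating the receptor alone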;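 also: compound read alongside a low EC10 to EC30 dose of BAM8-22 agonist; peak minus trough fluorescence over baseline measured at the second addition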
Target sequence (Q96LB2 whole entry, looked up): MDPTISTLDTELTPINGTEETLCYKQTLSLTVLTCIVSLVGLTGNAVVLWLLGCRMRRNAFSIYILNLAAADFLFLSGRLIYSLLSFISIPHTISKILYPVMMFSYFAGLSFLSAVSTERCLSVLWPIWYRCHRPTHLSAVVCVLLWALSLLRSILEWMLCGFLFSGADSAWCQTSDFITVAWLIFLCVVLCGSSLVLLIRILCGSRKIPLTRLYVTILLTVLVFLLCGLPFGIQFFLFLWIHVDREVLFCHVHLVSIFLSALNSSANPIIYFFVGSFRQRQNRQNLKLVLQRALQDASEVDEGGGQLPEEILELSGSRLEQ
MrgX1 agonist – agonists of human MrgX1 receptor | Q96LB2 | MrgX1-HEK293 cells, Fluo-4 calcium fluorescence, agonist mode; hits give high values | B-score at 10 µM | 310,000 tested, 0.44% active | AID 588627;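 active = calcium response B-score plate-corrected fluorescence ratio at least 3 library SD, with starting fluorescence B-score inside 5 SD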
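System: HEK293 cells stably expressing human MrgX1 receptor; Dosing: test compound in the initial addition of three; Schedule: overnight plating, then 30 min 37 °C plus 30 min room-temperature dye loading; Detection: kinetic calcium dye fluorescence, Fluo-4 NW; Controls: per-plate positive and negative controls for Z′ factor.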
MrgX1 antagonist – human MrgX1 receptor antagonism, primary screen. 310,000 tested, 1.3% active. Q96LB2. AID 588676. MRGX1-HEK293 calcium flux, Fluo-4, BAM8-22 antagonism; hits give low values. B-score at 10 µM;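 active = calcium-response B-score plate-corrected more than 3 library SD below zero, starting fluorescence within 5 deviations, no agonist response on first addition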;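 also: peak minus trough fluorescence over baseline after final BAM8-22 challenge near maximal dose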
MrgX1 PAM conf – reconfirmed allosteric activator of human MrgX1 receptor; shares compounds with MrgX1 PAM; MrgX1-HEK293, Fluo-4 calcium fluorescence, FDSS; activation (ratio percentage), % at 10 µM; 1,200 tested, 13% active; AID 602413;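 active = ratio at least 3 SD above the weak peptide control, stable starting fluorescence, no direct agonism earlier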;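 also: compound followed by low BAM8-22 agonist challenge near EC20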
HEK293 Ca flux – MrgX1 antagonist counter-screen hit in parental HEK293 cells | shares compounds with MrgX1 antagonist | Fluo-4 calcium fluorescence, FDSS | fluorescence ratio F(max-min)/F0 at 10 µM | 4,000 tested, 2% active;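 active = duplicate-averaged calcium fluorescence ratio at least three times the standard deviation of buffer wells, a nonspecific response in parental cells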
HEK293 Ca counter – counter-screen for MrgX1 allosteric activators: effect in parental HEK293 cells; shares compounds with MrgX1 antagonist; parental HEK293 calcium flux, Fluo-4 fluorescence ratio; hits give high values; fluorescence ratio F(max-min)/F0 at 10 µM; 4,000 tested, 0.4% active; AID 624114;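 active = calcium fluorescence ratio, averaged over duplicates, at least 3 SD of the buffer-well ratio, meaning a nonspecific response in receptor-free cells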;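 also: untransfected parental HEK293 lacking MrgX1 used as counterscreen for MrgX1 allosteric activators; fluorescence change taken during the second addition on a kinetic imager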
HEK293 Ca cntr2 – counter-screen for MrgX1 activators: effect in parental HEK293 cells | shares compounds with MrgX1 antagonist | Fluo-4 calcium fluorescence (FDSS); hits give high values | fluorescence ratio F(max-min)/F0 at 10 µM | 4,000 tested, 8.7% active | AID 624115;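 active = calcium fluorescence ratio at least three times the spread of buffer wells, meaning a non-specific response in parental cells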
A number is an active result; – = inactive; · = no result given.

SMILES | RGS4 pot | RGS4 block | MrgX1 PAM | MrgX1 agonist | MrgX1 antagonist | MrgX1 PAM conf | HEK293 Ca flux | HEK293 Ca counter | HEK293 Ca cntr2
CCC[C@H](CN[C@@H](CNC)[C@H](C)CC)NCCc1cc(C(F)(F)F)cc(C(F)(F)F)c1 | – | – | – | – | – | · | · | · | ·
Cc1ccc(OCCCNCCO)c(Br)c1 | – | – | 7.5 | – | – | – | – | – | –
Cc1ccc(NC2(C#N)C(=O)Nc3ccccc32)cc1C (stereo unspecified) | – | – | 9 | – | – | – | – | – | 47
O=C(Nc1ccccc1F)C(c1ccccc1)c1ccccc1 | – | – | – | – | – | · | · | · | ·
FC(F)Sc1ccc(NC(=S)NC2CCCC2)cc1 | – | – | 6.8 | – | – | – | – | – | –
CC(=O)Nc1ccc2c(c1)C(=O)N(c1cccc3ccccc13)C2=O | – | – | – | – | – | · | · | · | ·
CCc1c(C)c2ccc(OCC(=O)NCC3CCC(C(=O)O)CC3)cc2oc1=O (stereo unspecified) | – | – | – | – | – | · | · | · | ·
O=C(c1ccc(-c2ccccc2Cl)o1)N1CCN(S(=O)(=O)c2cccs2)CC1 | – | – | – | – | – | · | · | · | ·
CC(=O)N1CCCN(Cc2cn(-c3ccc(C)cc3)nc2-c2ccc(F)cc2)CC1 | – | – | – | – | – | · | · | · | ·
CNC[C@H](O)c1cccc(O)c1 | – | – | – | – | – | · | · | · | ·
CC1CCN(CCOc2ccc(C(=O)c3ccccc3)cc2)CC1 | – | – | – | – | – | · | · | · | ·
CCC(C)(C)n1nnnc1C(c1ccc(Cl)cc1)N1CCN(C)CC1 (stereo unspecified) | – | – | 11 | – | – | – | – | – | –
COc1cc(-c2noc(C)c2/C=C/c2ccc(C(=O)O)cc2)cc(OC)c1OC | – | – | – | – | – | · | · | · | ·
COc1ccc(OC)c(-c2csc(NC(=O)Cc3cccs3)n2)c1 | – | – | 7.24 | – | – | – | – | – | –
CCc1c(C)nc2cc(-c3ccc(OC)c(OC)c3)nn2c1N1CCCC1 | – | – | 16.9 | – | – | – | – | – | –
O=C1CCCN1CCCNC(=S)Nc1ccccc1 | – | – | – | – | – | · | · | · | ·
COc1ccc(C(=O)Nc2scc(-c3ccc(Cl)cc3Cl)c2C(N)=O)cc1 | – | – | 27 | – | – | 20% | – | – | –
Cc1ccc(NC(=O)CSc2nnc(C3CC3)n2N)cc1S(=O)(=O)N1CCOCC1 | – | – | 7.93 | – | – | – | – | – | –
CCOC(=O)C1CCN(C(=O)COc2ccc3c(c2)OCO3)CC1 | – | – | – | – | – | · | · | · | ·
Cc1[nH]c(C)c(S(=O)(=O)Nc2ccc(OC(F)(F)F)cc2)c1C(=O)N1CCCCC1 | – | – | – | – | – | · | · | · | ·
Cc1cccc(C(=O)N2CCCC(CCC(=O)N3CCN(c4ccccn4)CC3)C2)c1C (stereo unspecified) | – | – | 9.38 | – | – | – | – | – | –
Cc1ccc(Nc2nc(-c3cccnc3)cs2)cc1C | – | – | 6.52 | – | – | – | – | – | –
CCOC(=O)c1c(CN(CC)CC)n(C)c2cc(Br)c(O)cc12 | – | – | 6.9 | – | – | – | – | – | –
COc1ccc(CN(CC2CCCO2)C(=O)c2cc3sccc3n2C)c(OC)c1 (stereo unspecified) | – | – | 6.45 | – | – | – | – | – | –
Cc1ccccc1Oc1ncnc2oc(-c3ccccc3)cc12 | – | – | 18 | – | – | 44% | – | – | –
SMILES | RGS4 pot | RGS4 block | MrgX1 PAM | MrgX1 agonist | MrgX1 antagonist | MrgX1 PAM conf | HEK293 Ca flux | HEK293 Ca counter | HEK293 Ca cntr2
O=C(c1ccc(CNS(=O)(=O)c2cccc(Cl)c2)cc1)N1CCCCC1 | – | – | – | – | – | · | · | · | ·
COc1ccc(C(=O)C2CCCN(C(=O)c3ccc4cc[nH]c4c3)C2)c(C)c1 (stereo unspecified) | – | – | – | – | – | · | · | · | ·
CC(C)(C)C(=O)c1cnc(Nc2ccccc2Cl)s1 | – | – | 7.1 | – | – | – | – | – | –
CCN1CCN(c2nc(Nc3ccc(NC(C)=O)cc3)nc(Nc3ccc(NC(C)=O)cc3)n2)CC1 | – | – | 29 | – | – | – | – | – | –
CN(C)CCN(Cc1ccccc1)S(=O)(=O)c1ccc(-c2ccc(=O)[nH]n2)s1 | – | – | 6.6 | – | – | – | – | – | –
O=C(NCc1cccc(Cl)c1)c1cc(=O)[nH]c2ccccc12 | – | – | – | – | – | · | · | · | ·
COc1ccc(CNCCC(c2ccc(OC(C)C)cc2)C(C)C)cc1OC (stereo unspecified) | – | – | – | – | – | · | · | · | ·
COc1cc(C(=O)OC2CSCC2NC(=O)c2ccccc2)cc(OC)c1OC (stereo unspecified) | – | – | – | – | – | · | · | · | ·
Cc1cccc(N(C)c2cc(C)nc3ncnn23)c1 | – | – | – | – | – | · | · | · | ·
Cc1cc(C)cc(-n2c(C)cc(/C=N/NC(=O)c3ccncc3)c2C)c1 | – | – | – | – | – | · | · | · | ·
CCCCCN(C(=O)CCC(=O)OCc1ccc(Cl)cc1Cl)c1c(N)n(CCCC)c(=O)[nH]c1=O | – | – | – | – | – | · | · | · | ·
O=C(COc1ccccc1)NC1CCN(Cc2ccccc2)CC1 | – | – | – | – | – | · | · | · | ·
COc1ccc2cc(S(=O)(=O)N3CCOCC3)ccc2c1 | – | – | – | – | – | · | · | · | ·
COC(=O)C(C)Sc1nc2c(cnn2-c2ccc(F)cc2)c(=O)[nH]1 (stereo unspecified) | – | – | – | – | – | · | · | · | ·
O=C(O)CN1CCCCC1 | – | – | 9.7 | – | – | – | – | – | –
O=C(Nc1ccccc1)N(Cc1ccc(Cl)cc1)CC(O)C(F)(F)F (stereo unspecified) | – | – | 6.53 | – | – | – | – | – | –
COn1c(SC2CCCCC2)nc2ccccc2c1=O | – | – | 29 | – | – | 49% | – | – | –
O=C(COC(=O)c1ccc(S(=O)(=O)NCc2ccco2)cc1)Nc1ccc(Cl)cn1 | – | – | 8.1 | – | – | – | – | – | –
CN(C)c1ccc(/C=C2/NC(=O)NC2=O)cc1 | – | – | – | – | – | · | · | · | ·
CCCCN(C(=O)c1ccc(S(=O)(=O)N(CC)CC)cc1)c1c(N)n(CCC)c(=O)[nH]c1=O | – | – | – | – | – | · | · | · | ·
C#CC(CC)(CC)NC(=S)Nc1cccc(C(C)=O)c1 | – | – | 8.3 | – | – | – | – | – | –
CC(C)[C@@H](COc1ccccc1)N1CCN(Cc2ccccc2)CCC1=O | – | – | 14.2 | – | – | – | – | – | –
Cc1c(Cl)cccc1NC(=O)C1NC(=O)CC1c1ccccc1 (stereo unspecified) | – | – | – | – | – | · | · | · | ·
